Data: ChEMBL document CHEMBL1138526, “Design, synthesis, and biological activity of boronic acid-based histone deacetylase inhibitors” (J Med Chem, 2009)
Values belong to the compound of their own block, whether it stands above or below them.

How the values were obtained:
[1] = biological target: T1, Histone deacetylase (Homo sapiens) (UniProt Q13547+O15379+Q9UBN7+Q92769+Q9UQL6+Q8WUI4+Q9BY41+Q96DB2+P56524+Q9UKV0+Q969S8); experiment: Inhibition of HDAC in human HeLa cell nuclear extracts at 100 uM by fluorimetry; format: cell-free
[2] = biological target: Histone deacetylase; experiment: Inhibition of HDAC in human HeLa cell nuclear extracts by fluorimetry; format: cell-based
[3] = biological target: T2, Histone deacetylase 1 (Homo sapiens, UniProt Q13547); experiment: Inhibition of human recombinant HDAC1 by fluorimetry
[4] = biological target: Histone deacetylase 2 (Homo sapiens, UniProt Q92769); experiment: Inhibition of human recombinant HDAC2 by fluorimetry
[5] = biological target: T3, Histone deacetylase 8 (Homo sapiens, UniProt Q9BY41); experiment: Inhibition of human recombinant HDAC8 by fluorimetry
T3 sequence (Q9BY41 whole entry): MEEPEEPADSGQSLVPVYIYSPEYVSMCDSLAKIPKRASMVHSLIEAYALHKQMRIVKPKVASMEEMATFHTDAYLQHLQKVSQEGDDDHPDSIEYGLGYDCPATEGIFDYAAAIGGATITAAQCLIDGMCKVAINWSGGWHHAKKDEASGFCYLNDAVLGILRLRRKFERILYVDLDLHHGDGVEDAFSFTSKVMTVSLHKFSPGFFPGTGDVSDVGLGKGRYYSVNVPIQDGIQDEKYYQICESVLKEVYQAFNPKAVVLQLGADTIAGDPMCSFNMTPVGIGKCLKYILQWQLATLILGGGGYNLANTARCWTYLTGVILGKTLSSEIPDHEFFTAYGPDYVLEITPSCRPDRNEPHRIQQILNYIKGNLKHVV

[6] = biological target: T4, Protein deacetylase HDAC6 (Homo sapiens, UniProt Q9UBN7); experiment: Inhibition of human recombinant HDAC6 by fluorimetry
T4 sequence (Q9UBN7 whole entry): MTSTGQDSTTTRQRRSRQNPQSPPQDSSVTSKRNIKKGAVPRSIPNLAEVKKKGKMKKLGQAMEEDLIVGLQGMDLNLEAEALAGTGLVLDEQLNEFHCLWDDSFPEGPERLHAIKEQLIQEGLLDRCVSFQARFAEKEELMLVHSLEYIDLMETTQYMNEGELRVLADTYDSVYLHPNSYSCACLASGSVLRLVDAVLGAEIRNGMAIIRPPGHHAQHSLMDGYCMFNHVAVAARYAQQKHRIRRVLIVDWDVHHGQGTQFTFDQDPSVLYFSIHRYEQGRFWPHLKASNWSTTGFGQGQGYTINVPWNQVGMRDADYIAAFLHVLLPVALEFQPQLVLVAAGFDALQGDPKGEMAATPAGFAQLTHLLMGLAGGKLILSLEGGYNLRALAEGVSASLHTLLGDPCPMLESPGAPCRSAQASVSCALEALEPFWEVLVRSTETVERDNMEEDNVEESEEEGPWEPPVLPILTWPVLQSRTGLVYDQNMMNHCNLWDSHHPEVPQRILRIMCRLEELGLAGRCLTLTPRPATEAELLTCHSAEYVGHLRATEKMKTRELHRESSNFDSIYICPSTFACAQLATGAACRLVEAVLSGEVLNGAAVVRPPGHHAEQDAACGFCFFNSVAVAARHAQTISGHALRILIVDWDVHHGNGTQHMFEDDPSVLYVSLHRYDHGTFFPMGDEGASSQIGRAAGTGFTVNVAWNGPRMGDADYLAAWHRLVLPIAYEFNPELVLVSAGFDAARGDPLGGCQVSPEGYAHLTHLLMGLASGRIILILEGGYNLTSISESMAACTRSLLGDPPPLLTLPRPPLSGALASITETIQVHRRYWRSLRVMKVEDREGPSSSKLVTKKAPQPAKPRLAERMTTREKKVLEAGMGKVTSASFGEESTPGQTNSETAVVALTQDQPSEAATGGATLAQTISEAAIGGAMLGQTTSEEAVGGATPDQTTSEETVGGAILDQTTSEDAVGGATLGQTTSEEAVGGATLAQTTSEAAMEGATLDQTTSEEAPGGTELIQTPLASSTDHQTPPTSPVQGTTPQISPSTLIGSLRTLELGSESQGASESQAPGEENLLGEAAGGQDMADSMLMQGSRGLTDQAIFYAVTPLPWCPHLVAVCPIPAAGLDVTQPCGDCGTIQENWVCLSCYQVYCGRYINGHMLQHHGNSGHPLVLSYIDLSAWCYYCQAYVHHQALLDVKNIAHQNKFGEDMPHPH

[7] = test system: MKN-45; experiment: cells; format: functional; conditions: Homo sapiens, MKN-45, 48 h
[8] = Ratio of GI50 for human MKN45 cells to IC50 for HDAC in human HeLa cells
[9] = Ratio of GI50 for human MKN45 cells to IC50 for human recombinant HDAC1; design: species or system MKN-45
[10] = Ratio of GI50 for human MKN45 cells to IC50 for human recombinant HDAC2; design: species or system MKN-45
[11] = cells; format: functional; conditions: Homo sapiens, HBC5, 48 h
[12] = test system: SNB-78; experiment: cells; format: functional; conditions: Homo sapiens, SNB-78, 48 h
[13] = test system: HCT-116; experiment: cells; format: functional; conditions: Homo sapiens, HCT-116, 48 h
[14] = test system: DMS-114; experiment: Growth inhibition of human DMS114 cells after 48 hrs by sulforhodamine B assay; format: functional
Method in brief: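 GI50 read from growth inhibition of DMS114 lung cancer cells, one line in a nine-line human cancer panel; each value is the mean of two separate experiments.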

[15] = test system: LOX IMVI; experiment: cells; format: functional; conditions: Homo sapiens, 48 h
[16] = test system: SK-OV-3; experiment: cells; format: functional; conditions: Homo sapiens, SK-OV-3, 48 h
[17] = cells; format: functional; conditions: Homo sapiens, RXF 631, 48 h
[18] = test system: PC-3; experiment: cells; format: functional; conditions: Homo sapiens, PC-3, 48 h
[19] = biological target: T1, Histone deacetylase (Homo sapiens); experiment: Inhibition of HDAC in human HCT116 cells assessed as induction of histone H4 acetylation after 8 hrs by Western blot analysis; format: cell-based; conditions: HCT-116
[20] = biological target: T5, Protein deacetylase HDAC6 (Homo sapiens) (UniProt Q9UBN7); experiment: Inhibition of HDAC6 in human HCT116 cells assessed as induction of alpha tubulin acetylation after 8 hrs by Western blot analysis; format: cell-based; conditions: HCT-116
T5 sequence (whole entry): T4 sequence (Q9UBN7 whole entry)

[21] = biological target: T2, Histone deacetylase 1; experiment: Inhibition of human recombinant HDAC1 at 10 uM by fluorimetry

Chain of Histone deacetylase 2 (Q92769 whole entry): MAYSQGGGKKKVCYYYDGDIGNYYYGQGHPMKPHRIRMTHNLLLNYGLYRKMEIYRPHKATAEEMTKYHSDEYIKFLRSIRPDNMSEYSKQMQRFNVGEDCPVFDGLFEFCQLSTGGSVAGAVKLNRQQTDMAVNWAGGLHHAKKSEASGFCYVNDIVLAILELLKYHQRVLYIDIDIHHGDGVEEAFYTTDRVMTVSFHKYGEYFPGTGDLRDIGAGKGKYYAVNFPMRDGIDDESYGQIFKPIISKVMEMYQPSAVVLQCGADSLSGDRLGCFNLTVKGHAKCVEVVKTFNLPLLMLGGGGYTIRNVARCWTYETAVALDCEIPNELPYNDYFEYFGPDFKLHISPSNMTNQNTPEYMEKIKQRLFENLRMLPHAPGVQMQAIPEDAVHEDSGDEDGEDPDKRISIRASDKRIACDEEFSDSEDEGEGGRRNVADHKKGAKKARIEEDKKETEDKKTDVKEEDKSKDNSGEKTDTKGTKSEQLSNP
T2 sequence (Q13547 whole entry): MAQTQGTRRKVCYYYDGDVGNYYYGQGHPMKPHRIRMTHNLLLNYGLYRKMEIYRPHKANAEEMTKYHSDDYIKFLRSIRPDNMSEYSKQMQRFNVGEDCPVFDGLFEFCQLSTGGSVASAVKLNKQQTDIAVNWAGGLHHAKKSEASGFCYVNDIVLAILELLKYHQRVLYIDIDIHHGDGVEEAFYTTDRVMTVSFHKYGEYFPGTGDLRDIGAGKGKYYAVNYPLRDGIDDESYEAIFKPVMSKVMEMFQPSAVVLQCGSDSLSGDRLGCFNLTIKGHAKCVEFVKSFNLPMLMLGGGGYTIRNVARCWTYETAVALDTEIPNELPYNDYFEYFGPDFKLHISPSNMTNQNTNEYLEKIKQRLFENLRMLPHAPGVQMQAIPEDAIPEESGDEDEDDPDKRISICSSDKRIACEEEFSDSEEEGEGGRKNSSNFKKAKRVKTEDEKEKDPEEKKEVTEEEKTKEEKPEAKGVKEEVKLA

IC50 [2]: > 100 µM
Compound: O=C(NC(CCCCCB(O)O)C(=O)Nc1cccc(-c2ccccc2)c1)c1ccc2ccccc2n1 (stereo unspecified)

IC50 [2]: 2 µM
Compound: O=C(NC(CCCCCB(O)O)C(=O)Nc1cccc(-c2ccccc2)c1)c1cccnc1 (stereo unspecified)

IC50 [2]: 1.4 µM
Compound: O=C(NC(CCCCCB(O)O)C(=O)Nc1cccc(-c2ccccc2)c1)c1cncs1 (stereo unspecified)

IC50 [2]: 4.2 µM
Compound: O=C(NC(CCCCCB(O)O)C(=O)Nc1cccc(-c2ccccc2)c1)OCc1ccccc1 (stereo unspecified)

IC50 [2]: 11 µM
Compound: O=C(NC(CCCCCB(O)O)C(=O)Nc1cccc(-c2ccccc2)c1)c1cc2ccccc2[nH]1 (stereo unspecified)

IC50 [2]: 51 µM
Compound: O=C(Nc1cccnc1)C(CCCCCB(O)O)C(=O)Nc1cccc(-c2ccccc2)c1 (stereo unspecified)

IC50 [2]: 2 µM
Compound: O=C(NC(CCCCCB(O)O)C(=O)Nc1cccc(-c2ccccc2)c1)c1ccccc1 (stereo unspecified)

IC50 [2]: 0.92 µM
IC50 [3]: 2.2 µM
IC50 [4]: 0.53 µM
IC50 [5]: 6.6 µM
IC50 [6]: 0.11 µM
GI50 [7]: 3.5 µM
GI50 [13]: 0.73 µM
GI50 [16]: 2.2 µM
GI50 [18]: 6.7 µM
Activity [19]: Dose-dependent effect
Activity [20]: Dose-dependent effect
Compound: O=C(N[C@@H](CCCCCB(O)O)C(=O)Nc1cccc(-c2ccccc2)c1)c1cncs1
Ratio [8]: 3.8
Ratio [9]: 1.6
Ratio [10]: 6.6
GI50 [11]: 6.5 µM
GI50 [12]: 9.1 µM
GI50 ([14]; Homo sapiens, DMS-114, 48 h): 2.4 µM
GI50 [15]: 1.3 µM
GI50 [17]: 3.2 µM

IC50 [2]: 24 µM
IC50 [3]: > 100 µM
IC50 [4]: > 100 µM
IC50 [5]: > 100 µM
IC50 [6]: 5.6 µM
GI50 [7]: 21 µM
GI50 [13]: 16 µM
GI50 [16]: 19 µM
GI50 [18]: 18 µM
Compound: O=C(N[C@H](CCCCCB(O)O)C(=O)Nc1cccc(-c2ccccc2)c1)c1cncs1
GI50 [11]: 20 µM
GI50 [12]: 13 µM
GI50 ([14]; Homo sapiens, DMS-114, 48 h): 17 µM
GI50 [15]: 19 µM
GI50 [17]: 19 µM

IC50 [2]: 4.7 µM
Compound: O=C(NC(CCCCCB(O)O)C(=O)Nc1cccc(-c2ccccc2)c1)c1cscn1 (stereo unspecified)

IC50 [2]: 17 µM
IC50 [3]: > 100 µM
IC50 [4]: > 100 µM
IC50 [5]: > 100 µM
IC50 [6]: 24 µM
Compound: O=C(N[C@H](CCCCCB(O)O)C(=O)Nc1cccc(-c2ccccc2)c1)c1ccccc1

IC50 [2]: 1.4 µM
IC50 [3]: 2.8 µM
IC50 [4]: 0.83 µM
IC50 [5]: 23 µM
IC50 [6]: 0.32 µM
GI50 [7]: 5.5 µM
Activity [19]: Dose-dependent effect
Activity [20]: Dose-dependent effect
Compound: O=C(N[C@@H](CCCCCB(O)O)C(=O)Nc1cccc(-c2ccccc2)c1)c1cccnc1
Ratio [8]: 3.9
Ratio [9]: 2
Ratio [10]: 6.6

IC50 [2]: 13 µM
Compound: CN(C)c1ccc(C(=O)NC(CCCCCB(O)O)C(=O)Nc2cccc(-c3ccccc3)c2)cc1 (stereo unspecified)

IC50 [2]: 1.6 µM
IC50 [3]: > 10 µM
IC50 [4]: 3.6 µM
IC50 [5]: > 100 µM
IC50 [6]: 1.1 µM
inhibition [21]: 38%
GI50 [7]: 9.3 µM
Activity [19]: Dose-dependent effect
Activity [20]: Dose-dependent effect
Compound: O=C(N[C@@H](CCCCCB(O)O)C(=O)Nc1cccc(-c2ccccc2)c1)c1ccccc1
Ratio [8]: 5.8
Ratio [9]: < 0.93
Ratio [10]: 2.6

IC50 [2]: 15 µM
IC50 [3]: > 100 µM
IC50 [4]: 99 µM
IC50 [5]: > 100 µM
IC50 [6]: 14 µM
Compound: O=C(N[C@H](CCCCCB(O)O)C(=O)Nc1cccc(-c2ccccc2)c1)c1cccnc1

More lines, now with the values behind:

Compound: CC(C)(C)OC(=O)NC(CCCCCB(O)O)C(=O)Nc1cccc(Oc2ccccc2)c1 (stereo unspecified)
inhibition [1]: 38%
IC50 [2]: > 100 µM

Compound: CC(C)(C)OC(=O)NC(CCCCCB(O)O)C(=O)Nc1cccc(-c2ccccc2)c1 (stereo unspecified)
inhibition [1]: 85%
IC50 [2]: 12 µM

Compound: CC(C)(C)OC(=O)NC(CCCCCB(O)O)C(=O)Nc1cnc2ccccc2c1 (stereo unspecified)
inhibition [1]: 86%
IC50 [2]: 16 µM

Compound: CC(C)(C)OC(=O)NC(CCCCCB(O)O)C(=O)Nc1nc2ccccc2s1 (stereo unspecified)
inhibition [1]: 78%
IC50 [2]: 23 µM

Compound: O=C(CCCCCCB(O)O)Nc1nc2ccccc2s1
inhibition [1]: 5.1%
IC50 [2]: > 100 µM

Compound: O=C(CCCCCCB(O)O)Nc1ccccc1
inhibition [1]: 37%
IC50 [2]: > 100 µM

Compound: O=C(CCCCCCB(O)O)Nc1cccc(-c2ccccc2)c1
inhibition [1]: 40%
IC50 [2]: > 100 µM

Compound: CC(C)(C)OC(=O)NC(CCCCCB(O)O)C(=O)Nc1ccccc1 (stereo unspecified)
inhibition [1]: 42%
IC50 [2]: > 100 µM

Compound: O=C(Nc1ccccc1)C(CCCCCB(O)O)C(=O)Nc1cccc(-c2ccccc2)c1 (stereo unspecified)
IC50 [2]: 30 µM

Compound: CC(C)(C)OC(=O)NC(CCCCCB(O)O)C(=O)Nc1ccc(Oc2ccccc2)cc1 (stereo unspecified)
inhibition [1]: 15%
IC50 [2]: > 100 µM

Compound: O=C(CCCCCCB(O)O)Nc1cccc(Oc2ccccc2)c1
inhibition [1]: 1.8%
IC50 [2]: > 100 µM

Compound: O=C(CCCCCCB(O)O)Nc1cnc2ccccc2c1
inhibition [1]: 32%
IC50 [2]: > 100 µM

Compound: O=C(CCCCCCC(=O)Nc1ccccc1)NO [VORINOSTAT]
GI50 [14]: 2.9 µM

Compound: O=C(CCCCCCB(O)O)Nc1ccc(Oc2ccccc2)cc1
inhibition [1]: 2.2%
IC50 [2]: > 100 µM
